In ChEMBL document CHEMBL1129666, “Cross-linking and sequence specific alkylation of DNA BY aziridinylquinones. 1. Quinone methides” (J Med Chem, 1996):
pIC50: −log10 of the molar value.

Columns and labels:
[1] = tested on: Nucleic Acid; test: Efficiency at pBR322 DNA interstand cross-linking at 10 uM; assay type: functional; settings: Escherichia coli
Procedure, shortened: (§1)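 5'-end-labelled HindIII-linearised pBR322 (~5000 cpm/sample) incubated with compound 2 h at 37 °C, pH 4, in TEA buffer with 2 mM ascorbic acid reduction. Stopped, ethanol-precipitated, denatured 90 °C 2 min in strand separation buffer, run on 0.8% agarose (Tris-acetate, 40 V, 16 h). Autoradiograph densitometry gives percent double-stranded (cross-linked) DNA per lane. Single representative experiment.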

[2] = tested on: K562; test: In vitro cytotoxicity against Human Chronic Leukemia K562 cells; assay type: functional, cell-based
Procedure, shortened: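 600 cells/well exposed to compound for 2 h, growth measured by MTT with absorbance at 540 and 640 nm. Growth inhibition plotted against concentration, triplicate per concentration.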

[3] = tested on: Nucleic Acid; test: Efficiency at pBR322 DNA interstand cross-linking at 100 uM; assay type: functional; settings: Escherichia coli; procedure, shortened: as §1

Row | SMILES | Cross linking [1] | pIC50 [2] | Cross linking [3]
1 | O=C1C=C(N2CCC2)C(=O)C=C1N1CCC1 | 0% | < 4.40 | 0%
2 | CCC1=CC(=O)C(N2CC2)=CC1=O | 6.9% | 6.22 | 57.1%
3 | CC1=CC(=O)C(N2CCC2)=CC1=O | 0% | < 4.60 | 0%
4 | CC1=C(C)C(=O)C=CC1=O | 0% | 5.85 | 0%
5 | CC1=CC(=O)C(N2CC2)=C(C)C1=O | 3% | 5.92 | 9%
6 | CCCC1=CC(=O)C(N2CC2)=CC1=O | 2.2% | 6.22 | 13.2%
7 | CC1=CC(=O)C(N2CC2)=CC1=O | 12.2% | 7.00 | 81%
8 | O=C1C=C(N2CC2)C(=O)C=C1N1CC1 | 100% | 8.05 | 100%
9 | CC1=CC(=O)C=C(C)C1=O | 0% | 5.90 | 0%
10 | CC1=C(C)C(=O)C(N2CC2)=CC1=O | 1.2% | 5.89 | 4.7%
11 | CC1=CC(=O)C(N)=CC1=O | 0% | < 4.82 | 0%
12 | CC1=CC(=O)C=CC1=O [Cresoquinone] | 0% | 5.56 | 0%
13 | NC1=CC(=O)C(N)=CC1=O | 0% | < 4.60 | 0%
14 | CC1=C(C)C(=O)C(C)=C(C)C1=O [DUROQUINONE] | 0% | < 4.30 | 0%
15 | CC1=CC(=O)C(C)=C(C)C1=O | 0% | 5.44 | 0%
